Reference: publication PMC3182458 (Bioorganic & medicinal chemistry letters, 2008)
Values joined by “and” are separate entries in the source; they are usually repeats but may differ in a detail not shown here. Identical values can stand only once. “Also recorded” adds a separate entry of the source.

Assays:
[1] = cited from earlier work
human mGluR4 = human mGluR4 (Homo sapiens, UniProt Q14833); type: cell-based
[2] = stability in fortified liver microsome preparations; type: in vitro ADME; conditions: after 90 minutes, fortified liver microsomes
rat mGluR5 = experiment: calcium fluorescence counterscreen in rat mGluR5/HEK cells; type: cell-based
Method in brief: (§1)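 Calcium mobilization in rat receptor lines: mGluR1/BHK plated at 20,000 cells/well, mGluR5/HEK at 15,000 cells/well, in DMEM with 10% dialyzed FBS and 20 mM HEPES. […] Test compound run as a 10-point curve from 30 µM final, 1:3 dilutions. Maximum fluorescence of the EC20 and EC80 peaks is expressed versus control.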

rat mGluR1 = rat mGluR1 (Rattus norvegicus, UniProt P23385); experiment: calcium fluorescence counterscreen in rat mGluR1/BHK cells; type: cell-based
Chain of rat mGluR1 (P23385 19-1199): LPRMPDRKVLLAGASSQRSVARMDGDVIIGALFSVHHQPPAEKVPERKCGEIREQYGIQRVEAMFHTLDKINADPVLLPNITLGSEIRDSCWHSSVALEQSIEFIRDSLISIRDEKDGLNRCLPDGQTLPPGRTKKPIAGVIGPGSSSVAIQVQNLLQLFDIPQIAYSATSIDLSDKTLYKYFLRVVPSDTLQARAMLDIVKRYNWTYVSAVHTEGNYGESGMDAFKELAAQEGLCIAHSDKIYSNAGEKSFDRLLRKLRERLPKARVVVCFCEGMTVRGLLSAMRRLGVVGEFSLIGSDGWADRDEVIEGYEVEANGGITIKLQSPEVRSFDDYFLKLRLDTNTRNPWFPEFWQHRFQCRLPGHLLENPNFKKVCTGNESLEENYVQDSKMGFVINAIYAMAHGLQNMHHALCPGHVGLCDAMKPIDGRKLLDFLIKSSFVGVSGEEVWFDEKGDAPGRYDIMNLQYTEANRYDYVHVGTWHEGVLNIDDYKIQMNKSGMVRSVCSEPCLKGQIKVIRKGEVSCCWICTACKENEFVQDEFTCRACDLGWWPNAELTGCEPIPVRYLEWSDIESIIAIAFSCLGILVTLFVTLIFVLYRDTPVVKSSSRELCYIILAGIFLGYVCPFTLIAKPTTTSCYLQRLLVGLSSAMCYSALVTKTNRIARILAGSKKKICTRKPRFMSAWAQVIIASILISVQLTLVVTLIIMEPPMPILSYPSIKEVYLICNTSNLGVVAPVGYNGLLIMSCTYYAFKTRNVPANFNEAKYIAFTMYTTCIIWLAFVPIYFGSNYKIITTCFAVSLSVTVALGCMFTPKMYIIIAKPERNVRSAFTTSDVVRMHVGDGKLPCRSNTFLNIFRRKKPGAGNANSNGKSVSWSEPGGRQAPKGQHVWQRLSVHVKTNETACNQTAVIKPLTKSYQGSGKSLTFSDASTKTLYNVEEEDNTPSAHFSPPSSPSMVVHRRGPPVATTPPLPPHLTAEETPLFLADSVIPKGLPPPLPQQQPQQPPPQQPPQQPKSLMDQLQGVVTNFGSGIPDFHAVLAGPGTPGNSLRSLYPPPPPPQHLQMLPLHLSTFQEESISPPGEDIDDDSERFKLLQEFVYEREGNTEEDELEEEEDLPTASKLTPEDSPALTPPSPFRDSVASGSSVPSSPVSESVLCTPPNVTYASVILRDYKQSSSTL
Method in brief: as §1

Chain of human mGluR4 (Q14833 33-912): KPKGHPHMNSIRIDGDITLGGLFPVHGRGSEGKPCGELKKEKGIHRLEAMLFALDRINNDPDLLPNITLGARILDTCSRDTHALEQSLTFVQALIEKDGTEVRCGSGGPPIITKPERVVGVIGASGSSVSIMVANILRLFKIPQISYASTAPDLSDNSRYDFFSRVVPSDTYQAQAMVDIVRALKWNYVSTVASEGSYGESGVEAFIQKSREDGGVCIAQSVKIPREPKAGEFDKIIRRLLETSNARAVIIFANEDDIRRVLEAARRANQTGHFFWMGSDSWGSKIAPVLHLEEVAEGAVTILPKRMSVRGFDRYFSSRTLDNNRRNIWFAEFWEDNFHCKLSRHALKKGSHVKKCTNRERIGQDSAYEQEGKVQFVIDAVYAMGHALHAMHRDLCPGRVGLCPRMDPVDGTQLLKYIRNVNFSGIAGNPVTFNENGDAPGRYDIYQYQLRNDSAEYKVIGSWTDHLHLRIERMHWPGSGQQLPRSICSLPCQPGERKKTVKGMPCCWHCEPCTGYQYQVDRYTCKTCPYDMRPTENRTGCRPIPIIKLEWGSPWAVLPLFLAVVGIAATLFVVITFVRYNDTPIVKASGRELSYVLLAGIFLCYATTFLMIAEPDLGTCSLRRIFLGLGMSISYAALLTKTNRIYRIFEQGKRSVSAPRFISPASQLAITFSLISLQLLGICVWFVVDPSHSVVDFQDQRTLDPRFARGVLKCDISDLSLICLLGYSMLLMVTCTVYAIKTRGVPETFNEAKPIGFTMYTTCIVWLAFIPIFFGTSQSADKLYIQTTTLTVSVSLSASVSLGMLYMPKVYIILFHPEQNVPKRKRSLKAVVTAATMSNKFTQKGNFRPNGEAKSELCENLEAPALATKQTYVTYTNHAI

| EC50 (human mGluR4) | Fold shift (leftward shift of the glutamate response curve) (human mGluR4; compound at 30 µM, HTS stock of 7) | potentiation of an EC20 of glutamate in the HTS campaign (human mGluR4; mGluR4/Gqi5 CHO cells, HTS) | effect on mGluR4 in the absence of glutamate (human mGluR4; no glutamate) | parent compound remaining [2] | mode of action at mGluR1 (rat mGluR1) | Structure (SMILES) | brain penetration [1] | effect on the glutamate max (maximal response) (human mGluR4; compound at 30 µM) | selectivity versus mGluR5 (rat mGluR5) | CNS penetration [1] |
| --- | --- | --- | --- | --- | --- | --- | --- | --- | --- | --- |
| – | – | – | – | – | – | O=C(Nc1ccccc1)[C@]12C[C@H]1/C(=N\O)c1ccccc1O2 [(−)-PHCCC, reference compound] | limited brain penetration | elevation in the glutamate max; also recorded: increases maximal response | – | – |
| ~5 µM | 27.2(±8.5) fold and 27.2 fold | Concentration-dependent potentiation | does not activate mGluR4 | 9% | full antagonist | Cc1ccc(-n2ncc3c(N4CCCC(C)C4)ncnc32)c(C)c1 (centres unmarked) [Compound 7, 1-(2,4-dimethylphenyl)-4-(3-methylpiperidin-1-yl)-1H-pyrazolo[3,4-d]pyrimidine] | – | no increase in the glutamate max | selective versus mGluR5 | – |
| – | – | – | – | – | – | N[C@@H](CCP(=O)(O)O)C(=O)O [L-AP4, L-(+)-2-amino-4-phosphonobutryic acid] | – | – | – | limited CNS penetration |
